Active and inactive are the calls of the source. The calls are words filed in the database; no cut-off is given here.

Series [1] is described as follows: Antitumor activity against human NCI60 cells after 48 hrs by SRB assay. The class given is functional. To be noted: NCI60, 48 h. An outline of the steps: (§1)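 Cells were exposed to the drug continuously for 48 h. Cell viability or growth was estimated with the sulforhodamine B protein assay.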
On the technique in general: In SRB staining, fixed cells bind dye roughly in proportion to their protein.

For series [2], the species on record is Homo sapiens. In words: Stabilization of human telomeric G-quadruplex DNA assessed as inhibition of duplex formation at 5 uM by ESI-MS study. The essentials:
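Time-course ESI-MS was run on a mixture of 5 μM G-quadruplex DNA, 5 μM complementary C-DNA and 5 μM ligand. Ion intensities of single-stranded and duplex DNA were followed as the strands re-hybridized. TMPyP4 was the positive control and no ligand the negative control.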

In series [3] the test system is HOP-62. As to the kind of experiment: Antitumor activity against human HOP62 cells overexpressing c-myc after 48 hrs by SRB assay. The class given is functional. To be noted: HOP-62, 48 h. The essentials: as §1
Series [4] has as its system HOP-92. As to the kind of experiment: Antitumor activity against human HOP92 cells overexpressing c-myc after 48 hrs by SRB assay. It counts as functional. To be noted: HOP-92, 48 h. An outline of the steps:
as §1

In series [5] the test system is SF-539. In words: Antitumor activity against human SF539 cells overexpressing c-myc after 48 hrs by SRB assay. It counts as functional. To be noted: SF-539, 48 h. The essentials: as §1
Series [6] has as its system NCI-H226. As to the kind of experiment: Antitumor activity against human NCI-H226 cells overexpressing c-myc after 48 hrs by SRB assay. The class given is functional. To be noted: NCI-H226, 48 h. An outline of the steps:
as §1

In series [7] the target is DNA polymerase I, thermostable (Thermus aquaticus) (UniProt P19821). As to the kind of experiment: Inhibition of Taq polymerase.
For series [8], the target named is Telomerase reverse transcriptase (Homo sapiens) (UniProt O14746). In words: Inhibition of telomerase assessed as telomere elongation by TRAP assay. An outline of the steps:
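Telomere elongation was assessed by a TRAP assay with gel electrophoresis read-out.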

For series [9], the system named is Mus musculus. In words: Acute toxicity in ip dosed mouse. It counts as organism-based. To be noted: in vivo. The essentials:
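Mice given three dose regimens (100, 200 and 400 mg/kg), with animals followed to day 14 and body weight recorded at day 14 for signs of acute toxicity.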

Series [10] concerns DNA. In words: Binding affinity to calf thymus DNA at 10 uM by microarray fluorescence experiment. It counts as nucleic-acid assay. To be noted: Bos taurus. The essentials: (§2)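 DNA was prepared in TE buffer with 10 mM KCl at pH 7.0, to a final concentration of 400 […]. The oligonucleotide was hybridized with Cy3-AP3-dCTP. The ligand was 10 μM in aqueous 25% DMSO. Mixtures were incubated at 37°C for 5 min, then printed on slides. Excitation was at 310, 380, 410 and 485 nm, emission at 530 nm. Slides were read on a microarray scanner at 10 μm resolution.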

A short description of series [11]: Binding affinity to Hurley-oligonucleotide at 10 uM by microarray fluorescence experiment. An outline of the steps:
as §2

The species entered for series [12] is Homo sapiens. In words: Binding affinity to human DNA at a drug-DNA ratio of 1:1 by fluorescence experiment. The essentials: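 Solution fluorescence was measured on histone-free human DNA mixed with the ligand at a 1:1 molar ratio. The shift in λmax was monitored.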
Series [13] concerns Mus musculus. As to the kind of experiment: Toxicity in mouse assessed as weight gain at 100 mg/kg, ip after 14 days. The class given is organism-based. Set-up: dose 100 mg/kg, route intraperitoneal. To be noted: in vivo, 336 h. The essentials: (§3)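 Acute toxicity was tested in mice at three dose regimens (100, 200 and 400 mg/kg). Body weight was assessed at day 14.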
For series [14], the system named is Mus musculus. In words: Toxicity in mouse assessed as weight gain at 200 mg/kg, ip after 14 days. It counts as organism-based. Also on record: dose 200 mg/kg, route intraperitoneal. To be noted: in vivo, 336 h. The essentials: as §3
Series [15] has as its system Mus musculus. In words: Toxicity in mouse assessed as weight gain at 400 mg/kg, ip after 14 days. Also on record: dose 400 mg/kg, route intraperitoneal. To be noted: in vivo, 336 h. The class given is organism-based. The essentials: as §3
For series [16], the system named is EKVX. As to the kind of experiment: Antitumor activity against human EKVX cells overexpressing c-myc after 48 hrs by SRB assay. The class given is functional. An outline of the steps:
as §1

Series [17] has as its system HCC 2998. In words: Antitumor activity against human HCC2998 cells overexpressing c-myc after 48 hrs by SRB assay. To be noted: HCC 2998, 48 h. It counts as functional. An outline of the steps: as §1
Series [18] concerns SF-295. In words: Antitumor activity against human SF295 cells overexpressing c-myc after 48 hrs by SRB assay. To be noted: SF-295, 48 h. The class given is functional. An outline of the steps:
as §1

In series [19] the test system is SNB-75. As to the kind of experiment: Antitumor activity against human SNB75 cells overexpressing c-myc after 48 hrs by SRB assay. The class given is functional. As to conditions: SNB-75, 48 h. The essentials: as §1

Sequence of Telomerase reverse transcriptase (Homo sapiens) (O14746 whole entry): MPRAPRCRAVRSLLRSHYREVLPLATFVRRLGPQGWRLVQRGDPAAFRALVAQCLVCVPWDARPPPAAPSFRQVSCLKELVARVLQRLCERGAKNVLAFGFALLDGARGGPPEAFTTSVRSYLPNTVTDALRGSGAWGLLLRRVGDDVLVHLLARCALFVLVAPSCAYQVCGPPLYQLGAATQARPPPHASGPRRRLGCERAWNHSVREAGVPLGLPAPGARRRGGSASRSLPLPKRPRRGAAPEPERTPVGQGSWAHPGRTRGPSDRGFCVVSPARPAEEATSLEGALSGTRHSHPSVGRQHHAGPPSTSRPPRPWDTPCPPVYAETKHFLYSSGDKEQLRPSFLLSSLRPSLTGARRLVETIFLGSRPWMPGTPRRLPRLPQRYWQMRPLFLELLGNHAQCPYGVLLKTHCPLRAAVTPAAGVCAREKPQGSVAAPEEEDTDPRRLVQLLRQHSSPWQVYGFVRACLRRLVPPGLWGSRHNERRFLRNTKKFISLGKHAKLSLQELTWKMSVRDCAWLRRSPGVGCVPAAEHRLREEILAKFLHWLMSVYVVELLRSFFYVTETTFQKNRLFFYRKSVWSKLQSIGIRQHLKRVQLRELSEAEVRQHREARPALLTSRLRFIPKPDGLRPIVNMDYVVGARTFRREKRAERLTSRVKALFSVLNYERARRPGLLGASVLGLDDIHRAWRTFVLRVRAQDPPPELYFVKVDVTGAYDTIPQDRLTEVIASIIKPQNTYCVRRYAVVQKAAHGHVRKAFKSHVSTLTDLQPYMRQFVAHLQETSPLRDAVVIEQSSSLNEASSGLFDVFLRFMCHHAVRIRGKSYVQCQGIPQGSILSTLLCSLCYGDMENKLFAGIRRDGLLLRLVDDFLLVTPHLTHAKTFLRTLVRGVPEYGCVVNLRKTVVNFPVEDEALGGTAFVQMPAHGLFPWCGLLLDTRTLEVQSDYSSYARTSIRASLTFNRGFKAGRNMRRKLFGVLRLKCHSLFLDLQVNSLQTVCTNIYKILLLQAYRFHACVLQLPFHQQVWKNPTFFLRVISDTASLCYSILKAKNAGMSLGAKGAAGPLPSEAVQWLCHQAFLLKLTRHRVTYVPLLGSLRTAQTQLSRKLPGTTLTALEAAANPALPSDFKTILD
Sequence of DNA polymerase I, thermostable (Thermus aquaticus) (P19821 whole entry): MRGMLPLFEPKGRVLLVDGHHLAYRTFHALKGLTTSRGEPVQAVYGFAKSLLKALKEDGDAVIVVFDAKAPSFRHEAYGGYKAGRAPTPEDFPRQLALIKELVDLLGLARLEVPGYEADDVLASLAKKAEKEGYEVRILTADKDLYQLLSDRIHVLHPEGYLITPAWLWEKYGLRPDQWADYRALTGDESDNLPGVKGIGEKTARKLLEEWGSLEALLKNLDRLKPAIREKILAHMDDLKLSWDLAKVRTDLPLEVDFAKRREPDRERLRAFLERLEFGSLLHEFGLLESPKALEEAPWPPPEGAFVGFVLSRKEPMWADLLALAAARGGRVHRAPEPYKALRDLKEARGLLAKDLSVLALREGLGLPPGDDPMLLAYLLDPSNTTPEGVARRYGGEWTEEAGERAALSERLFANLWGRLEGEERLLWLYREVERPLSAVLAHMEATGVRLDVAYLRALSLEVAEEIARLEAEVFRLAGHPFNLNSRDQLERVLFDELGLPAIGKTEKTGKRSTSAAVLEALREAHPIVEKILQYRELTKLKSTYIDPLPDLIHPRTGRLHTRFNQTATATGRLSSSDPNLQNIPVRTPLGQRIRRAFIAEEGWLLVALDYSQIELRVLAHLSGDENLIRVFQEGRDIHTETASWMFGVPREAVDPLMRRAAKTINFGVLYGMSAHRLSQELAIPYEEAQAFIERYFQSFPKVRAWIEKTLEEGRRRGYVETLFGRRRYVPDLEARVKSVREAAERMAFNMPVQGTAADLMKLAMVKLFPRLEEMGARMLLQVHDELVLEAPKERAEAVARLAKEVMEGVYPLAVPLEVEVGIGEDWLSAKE

Take `CN(C)CCCNC(=O)c1cc(NC(=O)c2cc(NC(=O)c3onc(-c4c5ccccc5cc5ccccc45)c3C(=O)Nc3cc(C(=O)Nc4cc(C(=O)NCCCN(C)C)n(C)c4)n(C)c3)cn2C)cn1C`: the GI50 in [1] (read-out: GI50) and in series [1] (read-out: pGI50 (converted)) was 20.4 µM throughout.
For `CCOC(=O)c1c(-c2c3ccccc3nc3ccccc23)noc1C`, the GI50 in series [1] (read-out: GI50) and in [1] (read-out: pGI50 (converted)) was 20.4 µM each time.
Turning to `Cc1onc(-c2c3ccccc3cc3ccccc23)c1C(=O)Nc1cc(C(=O)N(CCCN(C)C)CCCN(C)C)n(C)c1`, the GI50 in series [1] (read-out: GI50) and in series [1] (read-out: pGI50 (converted)) was 3.89 µM throughout.
As for `Cc1onc(-c2c3ccccc3cc3ccccc23)c1C(=O)N(CCCN(C)C)CCCN(C)C`, the GI50 in series [1] (read-out: GI50) is 4.57 µM; in series [1] (read-out: pGI50 (converted)) it was 4.9 µM.
Regarding `Cc1onc(-c2c3ccccc3c(-c3ccccc3)c3ccccc23)c1C(=O)Nc1cc(C(=O)NCCCN(C)C)n(C)c1`, the result in series [2] was Active. In addition, the GI50 was 0.95 µM in series [1] (read-out: GI50); 1.95 µM in series [1] (read-out: pGI50 (converted)); 0.0105 µM in series [3]; 0.0631 µM in series [4]; less than 0.01 µM in [5].
On to `Cc1onc(-c2c3ccccc3cc3ccccc23)c1C(=O)NCCCN(C)C`, for which the GI50 is 32.4 µM in series [1] (read-out: GI50), 32.4 µM in series [1] (read-out: pGI50 (converted)) and less than 0.01 µM in series [6].
With `Cc1onc(-c2c3ccccc3cc3ccccc23)c1C(=O)Nc1cc(C(=O)NCCCN(C)C)n(C)c1`, the results for the GI50 in series [1] (read-out: GI50), in series [1] (read-out: pGI50 (converted)) and in [3] were 7.94 µM, 7.94 µM and 0.407 µM, respectively.
Consider `Cc1onc(-c2c3ccccc3c(Cl)c3ccccc23)c1C(=O)Nc1cc(C(=O)NCCCN(C)C)n(C)c1`, for which the outcome in series [7] was inactive. The result in [2] and in series [8] was Active. Also, the GI50 in [1] (read-out: GI50) was 1.78 µM; in series [1] (read-out: pGI50 (converted)), 1.91 µM; in series [4], 0.0933 µM.
Turning to `C[n+]1ccc(-c2c3nc(c(-c4cc[n+](C)cc4)c4ccc([nH]4)c(-c4cc[n+](C)cc4)c4ccc([nH]4)c(-c4cc[n+](C)cc4)c4nc2C=C4)C=C3)cc1`, in series [2], the outcome was Active.
Regarding `Cc1onc(-c2c3ccccc3cc3ccccc23)c1C(=O)Nc1cc(C(=O)Nc2cc(C(=O)NCCCN(C)C)n(C)c2)n(C)c1`, the values for the GI50 in series [1] (read-out: GI50) and in [1] (read-out: pGI50 (converted)) were 10.5 µM and 12.3 µM, respectively. In addition, the Activity result in [9] was “Non-toxic”; in [13], “Toxic”; in series [14], “Toxic”; in series [15] it was “Toxic”. In addition, the outcome in series [10], in [11] and in series [12] was Active.
On to `Cc1onc(-c2c3ccccc3nc3ccccc23)c1C(=O)Nc1cc(C(=O)Nc2cc(C(=O)NCCCN(C)C)n(C)c2)n(C)c1`, for which the GI50 is 20.9 µM in series [1] (read-out: GI50); 20.9 µM in [1] (read-out: pGI50 (converted)); 0.661 µM in series [16]; 0.776 µM in series [17]; 0.0302 µM in series [18].
On to `Cc1onc(-c2c3ccccc3c(Br)c3ccccc23)c1C(=O)Nc1cc(C(=O)NCCCN(C)C)n(C)c1`, for which the GI50 in series [1] (read-out: GI50) is 8.71 µM; in [1] (read-out: pGI50 (converted)) it was 8.71 µM; in series [19], 0.158 µM.
`Cc1onc(-c2c3ccccc3cc3ccccc23)c1C(=O)Nc1cc(C(=O)Nc2cc(C(=O)N(CCCN(C)C)CCCN(C)C)n(C)c2)n(C)c1`: the GI50 in series [1] (read-out: GI50) and in series [1] (read-out: pGI50 (converted)) was 15.5 µM throughout.

The values above are taken from ChEMBL document CHEMBL1152714, “Design, synthesis and biological evaluation of a novel class of anticancer agents: anthracenylisoxazole lexitropsin conjugates” (Bioorg Med Chem, 2009).
